Measured values from ChEMBL document CHEMBL4251718, “Isolation of Imaqobactin, an Amphiphilic Siderophore from the Arctic Marine Bacterium Variovorax Species RKJM285” (J Nat Prod, 2018).
Activity calls are given as the source filed them. The calls are words filed in the database; no cut-off is given here.

Columns and labels:
[1] = Metal chelating activity assessed as V3+-compound complex formation after 1 hr by LC-HRMS analysis
How it was run: (§1)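 500 μg of ligand was dissolved in 1 mL PBS (pH 7.5) and stirred with excess (15 mg) AlCl3, AuCl3 or VCl3 at room temperature for 1 h. Samples went through C18 SPE with a water wash and MeOH elution, were dried, and were redissolved at 500 μg mL−1 in MeOH. Complexes were detected by C18 LC-HRMS using a water/acetonitrile 0.1% formic acid gradient.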

[2] = Metal chelating activity assessed as Al3+-compound complex formation after 1 hr by LC-HRMS analysis; how it was run: as §1
[3] = Metal chelating activity assessed as Au3+-compound complex formation after 1 hr by LC-HRMS analysis; how it was run: as §1
[4] = test system: Vero; experiment: Cytotoxicity against African green monkey Vero cells after 24 hrs by alamar blue assay; type: cell-based; conditions: chlorocebus sabaeus
How it was run: (§2)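 Cytotoxicity was measured with Alamar blue. Fluorescence (ex 560/12, em 590 nm) was read at time zero and 4 h after Alamar blue addition, and IC50 values were calculated from these readings. The free ligand and its Fe(III) and Ga(III) complexes were tested.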

[5] = test system: Keratinocyte; experiment: Cytotoxicity against human epidermal keratinocytes after 24 hrs by alamar blue assay; how it was run: as §2
[6] = test system: Staphylococcus aureus; experiment: Antibacterial activity against methicillin-resistant Staphylococcus aureus ATCC 33591 after 22 hrs by microbroth dilution method; type: functional, organism-based; conditions: ATCC 33591, 22 h
How it was run: (§3)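 CLSI broth microdilution, run in triplicate. OD600 was read at time zero and again after 22 h at 37 °C, and percent growth inhibition was calculated from these readings. The free ligand and its Fe(III) and Ga(III) complexes were tested.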

[7] = test system: Enterococcus faecium; experiment: Antimicrobial activity against vancomycin-resistant Enterococcus faecium EF379 after 22 hrs by micro broth dilution assay; type: functional, organism-based; conditions: EF379, 22 h; how it was run: as §3
[8] = test system: Staphylococcus warneri; experiment: Antimicrobial activity against Staphylococcus warneri ATCC 17917 after 22 hrs by micro broth dilution assay; type: functional, organism-based; conditions: ATCC 17917, 22 h; how it was run: as §3
[9] = test system: Proteus vulgaris; experiment: Antimicrobial activity against Proteus vulgaris ATCC 12454 after 22 hrs by micro broth dilution assay; type: functional, organism-based; conditions: ATCC 12454, 22 h; how it was run: as §3

In the case of `CCCCCCCCCCCC(=O)NC(CCCN(O)C=O)C(O)C(C)C(=O)N[C@@H](CO)C(=O)N[C@@H]1CCCN(O)C(=O)CC(C)OC(=O)[C@H]([C@@H](O)C(=O)O)NC(=O)[C@H]([C@@H](C)O)NC1=O` (some centres undefined), the Activity [1] is reported as “Active”, the Activity [2] is reported as “Active” and the Activity [3] is reported as “Active”. For the same compound, the Activity [4] was “Non-Toxic”, the Activity [5] was “Non-Toxic” and the IC50 [6] was 35 µM. The IC50 [7] was 11 µM, the IC50 [8] was 28 µM and the IC50 [9] was 14 µM.
